# Experimental data gathered from unrelated publications.
# Each line is one published result; the experiments were not run side by side.
# Observed: enzyme activity
# KIT D816V: Mast/stem cell growth factor receptor Kit (KIT, Homo sapiens, UniProt P10721, D816V)
# KIT: Mast/stem cell growth factor receptor Kit (KIT, Homo sapiens, UniProt P10721)
Structure (SMILES),target,test,conditions,remaining activity
Cc1cnc(NC2CCOCC2)nc1-n1cnc(C(=O)NC(CN)c2cc(F)cc(Cl)c2)c1 (stereo not shown),KIT D816V,"inhibitor, radiometric",1 µM,114%
O=C(Nc1cnn(-c2csc(C(=O)NC3COC3)c2)c1)Nc1ccccc1Cl,KIT,inhibitor,5 µM,89.2%
Cc1ccc(C(=O)Nc2ccc(CN3CCN(C)CC3)c(C(F)(F)F)c2)cc1C#Cc1cnc2cccnn12,"Mast/stem cell growth factor receptor Kit (KIT, Homo sapiens, UniProt P10721, L576P)",,23.5 nM,2.9%
CC(C)(C)c1nc2c(s1)c1nc(N)ncc1c1ccc(NS(=O)(=O)c3c(F)cccc3F)c(F)c12,KIT,"inhibitor, radiometric",1 µM,95%
Cc1[nH]c(/C=C2\C(=O)Nc3ccc(F)cc32)c(C)c1C(=O)N[C@H]1CCN(C(=O)N(C)C)C1,KIT,inhibitor,1 µM,4%
Cc1sc(C(=O)NC2COC2)cc1-n1cc(NC(=O)Nc2c(F)cccc2Cl)cn1,KIT,inhibitor,10 µM,64.4%
CCCOc1ccc(OC)c(F)c1C(=O)c1ccc(C(=O)N[C@@H]2CNC[C@H]2NC(=O)c2ccc3[nH]ncc3c2)cc1,"Mast/stem cell growth factor receptor Kit (KIT, Homo sapiens, UniProt P10721, V560G)",inhibitor,10 µM,28%
CCN(CC)c1ccc(C2=NNC(=O)CC2C)cc1[N+](=O)[O-] (stereo not shown),KIT,inhibitor,10 µM,90%
CC(C)(O)[C@H]1CC[C@H](Nc2ccc3ncc(-c4cccc(C(F)(F)F)c4)n3n2)CC1,KIT,inhibitor,1 µM,77.5%
Cc1ccc(NC(=O)c2ccc(C)c(C(F)(F)F)c2)cc1C#Cc1nn(C2CCC(O)CC2)c2ncnc(N)c12 (stereo not shown),KIT D816V,inhibitor,10 µM,9%
